Results reported in BindingDB's records for doi:10.1021/jm0300835 (Duke University, 2003).

Tests used:
[1] = molecular target: T1, M-phase inducer phosphatase 2 (Homo sapiens, UniProt P30305); test: Inhibitory concentration of compound against mutant WT of Cdc25B phosphatase was determined
T1 sequence (P30305 whole entry): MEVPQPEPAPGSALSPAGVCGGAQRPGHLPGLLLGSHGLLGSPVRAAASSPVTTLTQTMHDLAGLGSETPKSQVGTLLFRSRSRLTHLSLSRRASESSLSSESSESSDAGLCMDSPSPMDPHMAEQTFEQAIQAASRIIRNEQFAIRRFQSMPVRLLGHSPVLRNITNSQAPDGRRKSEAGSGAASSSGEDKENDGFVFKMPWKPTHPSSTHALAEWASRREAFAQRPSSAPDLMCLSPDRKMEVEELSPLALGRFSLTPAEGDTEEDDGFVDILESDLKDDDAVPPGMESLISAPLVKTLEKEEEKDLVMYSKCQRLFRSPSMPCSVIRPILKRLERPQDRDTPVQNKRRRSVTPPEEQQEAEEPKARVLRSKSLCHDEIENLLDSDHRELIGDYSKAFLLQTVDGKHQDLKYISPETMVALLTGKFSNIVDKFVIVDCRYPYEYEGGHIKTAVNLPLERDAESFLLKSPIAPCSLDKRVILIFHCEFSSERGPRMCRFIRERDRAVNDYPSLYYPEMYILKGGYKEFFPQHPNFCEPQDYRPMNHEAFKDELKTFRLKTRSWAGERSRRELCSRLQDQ
Outline: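 Cdc25B catalytic domain constructs (wild-type, site-directed point mutants, truncated); activity with 3-O-methylfluorescein phosphate at 50 μM (~5 × Km), product read at 477 nm by UV-vis under initial velocity (2–5% turnover); eight inhibitor concentrations, IC50 fitted; values are mean of two determinations.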

[2] = molecular target: T1, M-phase inducer phosphatase 2; test: Eight point inhibitory concentration against Cell division cycle 25B was determined
Outline: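 Cdc25B activity read by UV-vis at 477 nm as product formed from 3-O-methylfluorescein phosphate (mFP) at 50 μM (~5 × Km), time-dependent, initial-velocity conditions (2–5% turnover); eight inhibitor concentrations, IC50 fitted to eq 1. Each reaction compared with a simultaneous no-inhibitor control; selected compounds run in duplicate.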

[3] = molecular target: T1, M-phase inducer phosphatase 2; test: Inhibitory concentration of compound against Cdc25B phosphatase was determined using CDK2-p-TpY/Cyclin A as a substrate
Outline: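 Cdc25B IC50 with Cdk2-pTpY/CycA protein substrate at 300 nM; eight inhibitor concentrations; time-dependent assays; 1 mg/mL BSA carrier added only after TCA quench, not during reaction.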

[4] = molecular target: T1, M-phase inducer phosphatase 2; test: Inhibitory concentration of compound against mutant F475A of Cell division cycle 25B was determined
Outline: (§1)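 Cdc25B catalytic-domain point mutants, a truncated form and wild type were assayed with 3-O-methylfluorescein phosphate as substrate, monitored at 477 nm under initial velocity conditions. Values are the mean of two separate determinations.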

[5] = molecular target: T2, M-phase inducer phosphatase 3 (Homo sapiens, UniProt P30307); test: Eight point inhibitory concentration against […] was determined
T2 sequence (P30307 whole entry): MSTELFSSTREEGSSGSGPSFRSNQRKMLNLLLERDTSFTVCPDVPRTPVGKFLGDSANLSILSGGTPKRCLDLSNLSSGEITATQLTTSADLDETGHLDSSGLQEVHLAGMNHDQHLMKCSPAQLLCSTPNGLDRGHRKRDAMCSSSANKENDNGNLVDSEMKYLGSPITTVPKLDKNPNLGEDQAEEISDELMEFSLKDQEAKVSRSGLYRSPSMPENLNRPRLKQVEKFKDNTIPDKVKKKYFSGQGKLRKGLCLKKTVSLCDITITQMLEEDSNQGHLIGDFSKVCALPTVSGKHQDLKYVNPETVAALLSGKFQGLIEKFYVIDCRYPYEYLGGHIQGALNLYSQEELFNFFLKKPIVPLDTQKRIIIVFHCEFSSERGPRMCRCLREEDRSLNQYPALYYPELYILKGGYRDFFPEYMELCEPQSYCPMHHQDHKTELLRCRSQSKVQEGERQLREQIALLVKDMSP
Outline: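 Phosphatase activity measured with 3-O-methylfluorescein phosphate at 50 μM (~5 × Km), product formation followed at 477 nm by UV-vis under initial velocity conditions (2–5% turnover) in time-dependent assays. Eight inhibitor concentrations were used, and IC50 was obtained by fitting to a dose–response equation.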

[6] = molecular target: T1, M-phase inducer phosphatase 2; test: Inhibitory concentration of compound against mutant E478Q of Cell division cycle 25B was determined; outline: as §1
[7] = molecular target: T1, M-phase inducer phosphatase 2; test: Inhibitory concentration of compound against mutant E474Q of Cell division cycle 25B was determined; outline: as §1
[8] = molecular target: T1, M-phase inducer phosphatase 2; test: Inhibitory concentration of compound against mutant M531A of Cell division cycle 25B was determined; outline: as §1

In the case of `O=C1CC(=O)C(=O)C(c2c[nH]c3ccccc23)C1=O` [2,5-Dihydroxy-3-(1H-indol-3-yl)-[1,4]benzoquinone], the IC50 [1] is reported as 18 µM, the IC50 [2] is reported as 18 µM and the IC50 [3] is reported as over 50 µM.

`CC(C)=CCc1cccc2c(C3C(=O)C(=O)CC(=O)C3=O)c[nH]c12` [2,5-Dihydroxy-3-[7-(3-methyl-but-2-enyl)-1H-indol-3-yl]-[1,4]benzoquinone] was tested, and the IC50 [4] was over 50 µM, the IC50 [5] was 15 µM and the IC50 [6] was 6.5 µM. It also gave an IC50 [7] of over 50 µM and an IC50 [8] of 6.5 µM.
